Assay outcomes (PubChem BioAssay)
An excerpt weighted towards active compounds, which were near 5.1% of everything screened.
ERa coact inh: blocks coactivator binding to human estrogen receptor alpha | TR-FRET ER-alpha LBD / SRC-1 peptide, estradiol-bound | inhibition, % at 25.6 µM | P03372 | 1.7% of 86,000 active; in the data active = inhibition above about 50%;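 also: 0% = receptor plus peptide control and 100% = peptide only without receptor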
ERb SRC1 inh: ER-beta (human) coactivator binding inhibition; 1.3% of 86,000 active; Q92731; TR-FRET ER-beta LBD / SRC1-Cy5 peptide binding; receptor agonist-loaded with 1 µM estradiol; inhibition, % at 25.6 µM;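 active = compounds whose percent inhibition of the receptor-coactivator binding signal exceeds about 50% in the single-dose screen, limit read from the data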;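 also: 0% = receptor plus peptide wells without compound and 100% = peptide-only wells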
BAP1 inh: inhibitors of human BAP1 deubiquitinase. Q92560. recombinant BAP1, Ub-AMC hydrolysis fluorescence kinetic; stronger effect = lower value. calls only at 20 µM. 0.48% of 72,000 active. AID 436;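 active = activity remaining at or below 50% of control, provided the compound also passes the data quality filters; inactive = the rest, including low values that fail the filters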;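 also: 100% = DMSO wells rate and 0% = substrate alone blank rate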
Target sequence (Q92560 whole entry, looked up): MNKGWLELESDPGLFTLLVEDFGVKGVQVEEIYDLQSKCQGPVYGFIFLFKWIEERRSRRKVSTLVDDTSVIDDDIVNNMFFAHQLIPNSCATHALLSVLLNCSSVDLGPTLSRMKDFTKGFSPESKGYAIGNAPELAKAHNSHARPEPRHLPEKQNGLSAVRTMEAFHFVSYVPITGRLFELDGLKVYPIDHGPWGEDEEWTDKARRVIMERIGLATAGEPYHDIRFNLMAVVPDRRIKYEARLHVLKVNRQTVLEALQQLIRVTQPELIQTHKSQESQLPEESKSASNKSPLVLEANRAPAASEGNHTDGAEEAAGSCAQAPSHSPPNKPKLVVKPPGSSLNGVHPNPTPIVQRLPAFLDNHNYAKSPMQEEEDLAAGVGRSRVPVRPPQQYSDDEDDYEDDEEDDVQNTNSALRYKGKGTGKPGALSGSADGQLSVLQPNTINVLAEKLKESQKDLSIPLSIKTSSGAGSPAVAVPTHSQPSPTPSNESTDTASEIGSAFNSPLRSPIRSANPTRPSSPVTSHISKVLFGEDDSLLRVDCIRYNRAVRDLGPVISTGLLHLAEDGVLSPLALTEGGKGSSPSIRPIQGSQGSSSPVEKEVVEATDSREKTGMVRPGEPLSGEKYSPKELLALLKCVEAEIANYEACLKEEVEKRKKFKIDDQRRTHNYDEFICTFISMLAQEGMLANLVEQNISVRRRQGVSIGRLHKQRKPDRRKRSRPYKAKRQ
ERa coact pot: enhances coactivator binding to human estrogen receptor alpha; P03372; TR-FRET ERalpha-LBD/SRC-Cy5 coactivator binding, 2 h; 100 = basal binding, no effect; coactivator binding (% of control), % at 25.6 µM; 1.3% of 86,000 active; in the data active = activity above about 200%;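 also: binding measured in presence of low estradiol as agonist stimulus; 0% = peptide alone without receptor and 100% = receptor with peptide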
SF-1 act: activators of human nuclear receptor SF-1; Q13285; CHO-K1 Gal4-SF-1 LBD luciferase reporter; % increase over DMSO SF-1-specific signal; activation, % at 10 µM; 1.9% of 65,000 active; AID 522;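 active = activation above the mean activation of all tested compounds plus 3 SD, cut at about 50% in these data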
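material = CHO-K1 cells with Gal4–hSF-1 LBD chimera plus Gal4-driven luciferase | compound = 10 µM single point, 1% DMSO | incubation = 20 h compound exposure at 37 °C after 1 h cell settling | measured by = SteadyLite luciferase luminescence | evaluation = percent activation relative to DMSO median and mock-transfected background | control set = DMSO negative control and −SF1 background wells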
RORA act: activators of human nuclear receptor RORA | activation, % at 10 µM | P35398 | AID 560 | 1.5% of 65,000 active | CHO-K1 Gal4-RORA LBD luciferase reporter, luminescence; percent increase over mock-subtracted basal signal;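 active = activation above the mean of all tested compounds plus 3 SD, cut at about 49% in these data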;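 also: 0% = DMSO-treated RORA cells and 100% = added signal equal to DMSO minus mock-transfected cells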
* marks the source's active call; other numbers are inactive results; i = inactive; nt = no result given; + = active, no number; [ ] = dose if it differs, or a comment.

SMILES	ERa coact inh	ERb SRC1 inh	BAP1 inh	ERa coact pot	SF-1 act	RORA act
CN1C(=O)C2(N=c3ccccc3=N2)c2ccccc21	-3	91*[fluorescence artefact?]	i	142	23	34
CCOC(=O)c1c(NC(=O)c2ccc(S(=O)(=O)N3CCc4ccccc4C3)cc2)sc2c1CCCCC2	nt	nt	i	nt	nt	nt
O=C1CN(C(=O)c2ccc(N3CCCCC3)c([N+](=O)[O-])c2)c2ccccc2N1	nt	nt	i	nt	nt	nt
CCN(CC)c1ccc(NC(=O)c2cnc3ccccn3c2=O)c(C)c1	-41	-1	i	629*[fluorescence artefact?]	-13	-10
COc1ccc(Cn2c(-c3ccco3)nc3oc4cc(OC)ccc4c(=O)c3c2=O)cc1	50	54*[fluorescence artefact?]	i	571*[fluorescence artefact?]	-3	9
Cn1c(=O)[nH]c(=O)c2c1nc(N1CCCCCC1)n2Cc1ccccc1	nt	nt	i	nt	nt	nt
Cc1cccc(NC(=O)c2c(O)c3cccc4c3n(c2=O)CC4)c1	34	28	nt	217*[fluorescence artefact?]	nt	nt
COc1ccc(-c2nnc(SCc3nnc(-c4ccccc4)o3)n2-c2ccccc2)cc1	20	21	i	139	-6	16
COc1cc(C(=S)N2CCOCC2)ccc1OC(=O)c1ccc([N+](=O)[O-])cc1	nt	nt	i	nt	nt	nt
O=C(Cn1nc(-c2ccccc2)c2ccccc2c1=O)Nc1ccc2c(c1)nc1n2CCOC1	22	47	i	209*[fluorescence artefact?]	25	-9
CCCc1cc(C(N)=O)c(NC(=O)C2CCCO2)s1 (configuration not stated)	5	5	i	99	-20	4
O=C(CCn1nc(-c2ccc(Cl)cc2)ccc1=O)NCCCN1CCCCCC1	74*[fluorescence artefact?]	31	i	99	4	1
COC(=O)C1=C(N)Oc2cc(N(C)C)ccc2C1c1ccccc1OC (configuration not stated)	-2	-5	i	78	11	49*
COC(=O)Cn1c(C)nc2c(sc3nc(C)cc(C)c32)c1=O	-11	-5	i	91	50*	40
CC(C)OC(=O)CSc1nnc(Cc2ccccc2)n1C	2	6	i	95	-2	-13
Cc1nc2cc(NC(=O)NCCC3=CCCCC3)ccc2o1	-10	-9	i	110	46	73*
CN(C)S(=O)(=O)N(Cc1ccc(Br)cc1)c1ccccc1	-2	-2	i	111	-12	-24
COc1nc(-c2ccc(Cl)cc2)ccc1-c1noc(-c2ccco2)n1	30	32	nt	376*	-14	-12
CCOC(=O)c1cnc2c(-c3ccccc3)cnn2c1N	0	-1	i	128	52*	-5
COc1ccc(N2CCN(C(=O)c3ccc4nc(N5CCCCC5)sc4c3)CC2)cc1	6	-1	i	72	31	68*
Cc1ccc(C(=O)NCC(=O)OCC(=O)c2c(N)n(C)c(=O)n(C)c2=O)s1	53*	50*	i	64	2	-12
COc1ccc(C(=O)CSc2nnnn2C)cc1	nt	nt	i	nt	nt	nt
O=C(c1ccc(C(=O)N2CCN(c3cccc(Cl)c3)CC2)cc1)N1CCN(c2cccc(Cl)c2)CC1	nt	nt	i	nt	nt	nt
COc1ccc2[nH]c3nc(SCc4nnc(-c5ccccc5)o4)nnc3c2c1	85*[fluorescence artefact?]	52*[fluorescence artefact?]	i	54	23	22
COc1ccc(C2C=C(c3ccc(Cl)cc3)Nc3nc(NC(C)=O)nn32)cc1 (configuration not stated)	70*	22	i	172	0	-14
SMILES	ERa coact inh	ERb SRC1 inh	BAP1 inh	ERa coact pot	SF-1 act	RORA act
O=C(Nc1ccc2oc(-c3ccccc3)nc2c1)c1cccnc1	6	3	i	119	71*	71*
Cn1c(SCc2ccc(F)cc2)nnc1-c1ccccn1	29	27	i	104	64*	28
O=C(c1ccccc1)c1cc2c(ccc3ccccc32)oc1=O	nt	nt	i	nt	nt	nt
CSc1ncccc1C(=O)OCc1ccccc1	-6	-1	i	102	30	46
O=C(Nc1nc2ccccc2s1)C1CCCO1 (configuration not stated)	4	10	i	115	59*	43
COc1ccc2[nH]c3nc(SC(C)C)nnc3c2c1	20	18	i	96	-63	-14
O=C1NC(c2cccs2)Nc2sc3c(c21)CCCC3 (configuration not stated)	-2	15	i	98	70*	21
CC(=O)c1cccc(NC(=O)CN2C(=O)NC3(CCCCCCC3)C2=O)c1	57*	31	i	69	4	-6
CCCCN(CCCC)S(=O)(=O)c1ccc(NC(=O)CN2CCOCC2)cc1	-1	1	nt	93	nt	nt
Cc1sc2ncnc(SCC#N)c2c1C	76*[fluorescence artefact?]	48	i	97	-8	4
CC(C)c1ccc(-c2c(C#N)c(N)nc(SCC(=O)N3CCCCC3)c2C#N)cc1	50*[fluorescence artefact?]	43	nt	186	nt	nt
C=CCn1cnc2c(c1=O)c1nc3ccccc3nc1n2/N=C/c1cccc(OC)c1	68*[fluorescence artefact?]	33	i	94	-7	-20
O=C(Nc1nnc(-c2ccco2)s1)c1ccccc1	7	22	i	101	12	37
O=C(Oc1ccc(-c2ccccc2)cc1)N1CCOCC1	-6	-4	i	95	43	61*
CSc1nc(-c2ccccc2)nc(SC)c1C(C)=O	5	-4	i	87	-2	-2
O=C(CSc1nnc(-c2cccs2)n1-c1ccccc1)N1CCCc2ccccc21	16	-43	nt	889*[fluorescence artefact?]	nt	nt
Cc1ccc(C)c2[nH]c(=O)c(CCNC(=O)c3cc4ccccc4o3)cc12	-5	-6	i	130	-3	4
O=c1c(-c2ccc(Br)cc2)coc2c(CN3CCOCC3)c(O)ccc12	2	-3	nt	85	13	5
Cc1cc(Br)c2c(c1)=C(c1sc(N3CCCCCC3)nc1O)C(=O)N=2	74*[fluorescence artefact?]	50	i	179	50*	34
COCCSc1nc2sc3c(c2c(=O)n1-c1ccccc1)CCN(C)C3	-1	7	nt	99	-18	-5
C=Cn1cccc1-c1cccs1	nt	nt	i	nt	nt	nt
CSC1=NC(=C2N=C(SC)c3ccccc32)c2ccccc21	nt	nt	i	nt	nt	nt
Cn1nnc2cc(C(=O)N3CCCCCC3)ccc21	6	-2	i	101	8	-3
Cc1nc(NCc2ccc3c(c2)OCO3)c2nnn(Cc3ccccc3)c2n1	63*[fluorescence artefact?]	27	nt	154	-10	-8
O=C1c2oc3ccccc3c(=O)c2C(c2ccc(Br)cc2)N1c1ncccn1 (configuration not stated)	39	27	i	316*	7	-4
SMILES	ERa coact inh	ERb SRC1 inh	BAP1 inh	ERa coact pot	SF-1 act	RORA act
COc1cccc2[nH]c3c(N4CCN(Cc5ccc6c(c5)OCO6)CC4)ncnc3c12	4	3	nt	95	-15	-1
COC(=O)c1ccc(-c2n[nH]c(=O)c3ccccc23)cc1	1	-2	i	296*[fluorescence artefact?]	7	-11
CCOC(=O)c1cccc(NC(=O)C(C(C)C)N2C(=O)c3ccccc3C2=O)c1 (configuration not stated)	nt	nt	i	nt	nt	nt
COc1c(F)c(F)c(C(=O)Nc2ccc3oc(-c4ccncc4)nc3c2)c(F)c1F	24	19	nt	140	1	-11
CCN(C(=O)CN1C(=O)c2ccccc2C1=O)c1ccccc1C	nt	nt	i	nt	nt	nt
CN=Cc1cc(-c2ccccc2)sc1O	-13	-4	i	114	56*	27
